From ChEMBL document CHEMBL4725354 (J Med Chem, 2020)

Legend:
[1] = Growth inhibition of MDCK2 cells after 72 hrs by MTT assay; assay type: cell-based, Canis lupus familiaris, MDCK-II; settings: dog
In short: (§1)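 MTT viability assay. Compound dilutions in culture medium (3.2 to 1000 µM as prepared). About 2,000 cells per well, 72 h at 37 °C, 5% CO2. Culture medium set as 100% and 10% DMSO as 0% viability. MTT added for 1 h, formazan dissolved in DMSO, absorbance read at 570 nm with 690 nm background. GI50 from nonlinear regression of absorbance vs log concentration; at least three independent experiments, duplicates, mean ± SEM.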

MDCK-II [2] = test: Cytotoxicity against MDCK2 cells over expressing human ABCG2 at 10 uM assessed as reduction in cell viability after 72 hrs by MTT assay; assay type: ADME, cell-based, Canis lupus familiaris; settings: dog
In short: (§2)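 Single-concentration screen at 10 µM in MDCK II BCRP and parental MDCK II cells. MTT assay, 72 h at 37 °C, 5% CO2. Viability referenced to culture medium (100%) and 10% DMSO (0%). Mean ± SEM of at least three independent experiments with duplicates.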

ABCG2 [3] = test: Therapeutic ratio of GI50 for Growth inhibition of MDCK2 cells over expressing human ABCG2 to IC50 for inhibition of human ABCG2 expressed in MDCK2 cells co-expressing GFP preincubated for 15 mins followed by pheophorbideA addition and measured after 2 hrs by flow cytometric analysis; assay type: toxicity, cell-based; settings: dog, MDCK2 cells overexpressing human ABCG2, probe pheophorbide A; read-out: TI
[4] = biological target: T1, Broad substrate specificity ATP-binding cassette transporter ABCG2 (Homo sapiens, UniProt Q9UNQ0); test: Inhibition of human ABCG2 expressed in MDCK2 cells co-expressing GFP preincubated for 30 mins followed by Hoechst 33342 addition and measured every 60 sec for 120 mins by fluorescence assay; assay type: cell-based, MDCK-II
T1 sequence (Q9UNQ0 whole entry): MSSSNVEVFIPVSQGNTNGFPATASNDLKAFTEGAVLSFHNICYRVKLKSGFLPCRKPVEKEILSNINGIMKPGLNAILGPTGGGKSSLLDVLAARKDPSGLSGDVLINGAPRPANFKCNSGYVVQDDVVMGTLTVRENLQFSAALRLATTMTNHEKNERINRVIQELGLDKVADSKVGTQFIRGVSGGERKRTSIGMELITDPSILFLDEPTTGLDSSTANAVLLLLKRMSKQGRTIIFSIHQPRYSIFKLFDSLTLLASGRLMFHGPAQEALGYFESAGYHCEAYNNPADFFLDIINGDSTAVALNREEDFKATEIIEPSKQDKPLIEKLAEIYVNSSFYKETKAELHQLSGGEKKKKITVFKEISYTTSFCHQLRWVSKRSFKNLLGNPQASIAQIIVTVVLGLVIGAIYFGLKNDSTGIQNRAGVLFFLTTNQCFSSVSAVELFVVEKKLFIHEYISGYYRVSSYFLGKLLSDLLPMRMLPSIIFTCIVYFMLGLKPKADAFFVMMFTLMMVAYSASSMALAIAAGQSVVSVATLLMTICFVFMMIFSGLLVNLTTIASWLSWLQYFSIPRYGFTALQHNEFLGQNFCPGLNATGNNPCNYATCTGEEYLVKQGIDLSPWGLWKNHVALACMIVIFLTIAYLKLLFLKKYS
In short: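 MDCK II cells transfected with human ABCG2 cDNA C-terminally fused to GFP. Hoechst 33342 added at 1 µM final. Fluorescence (ex 355, em 460 nm) read every 60 s for 120 min. Steady-state means vs log concentration fitted by 3- or 4-parameter logistic to give IC50.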

ABCG2 [5] = biological target: T2, ABCG2 (Homo sapiens, UniProt Q9UNQ0); test: Inhibition of human ABCG2 expressed in MDCK2 cells co-expressing GFP preincubated for 30 mins followed by Hoechst 33342 addition and measured every 60 sec for 120 mins by fluorescence assay relative to control; assay type: cell-based, MDCK-II; settings: probe Hoechst 33342, read-out: Imax
T2 sequence (Q9UNQ0 whole entry): T1 sequence (Q9UNQ0 whole entry)
In short: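 MDCK II cells transfected with human ABCG2 cDNA C-terminally fused to GFP. Steady-state means vs log concentration fitted by 3- or 4-parameter logistic to give IC50.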

ABCG2 [6] = test: Therapeutic ratio of GI50 for Growth inhibition of MDCK2 cells over expressing human ABCG2 to IC50 for inhibition of human ABCG2 expressed in MDCK2 cells co-expressing GFP preincubated for 30 mins followed by Hoechst 33342 addition and measured every 60 sec for 120 mins by fluorescence assay; assay type: toxicity, cell-based; settings: dog, MDCK2 cells overexpressing human ABCG2, probe Hoechst 33342; read-out: TI
ABCG2 [7] = biological target: T2, ABCG2; test: Inhibition of human ABCG2 expressed in MDCK2 cells co-expressing GFP preincubated for 15 mins followed by pheophorbideA addition and measured after 2 hrs by flow cytometric analysis relative to control; assay type: cell-based, MDCK-II; settings: probe pheophorbide A, read-out: Imax
MDCK-II [8] = test: Cytotoxicity against MDCK2 cells assessed as reduction in cell viability at 10 uM after 72 hrs by MTT assay; assay type: cell-based, Canis lupus familiaris; settings: dog; in short: as §2
[9] = biological target: T3, ATP-dependent translocase ABCB1 (Homo sapiens, UniProt P08183); test: Inhibition of human ABCB1 expressed in A2780/ADR cells preincubated for 30 mins followed by calcein AM addition and measured every 60 secs for 60 mins by fluorescence assay; assay type: cell-based
In short: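 ABCB1 in A2780/ADR cells (kept resistant by one passage in 1 µM doxorubicin every 10 passages). 30,000 cells per well in Krebs-HEPES buffer, preincubated 30 min at 37 °C with inhibitor. Calcein AM added from a 3.125 µM solution. Fluorescence (ex 485, em 520 nm) read every 60 s for 60 min. Initial linear slopes vs log concentration fitted to give IC50.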

[10] = Growth inhibition of MDCK2 cells over expressing human ABCG2 after 72 hrs by MTT assay; assay type: ADME, cell-based, Canis lupus familiaris, MDCK-II; settings: dog, MDCK2 cells overexpressing human ABCG2; in short: as §1
[11] = biological target: T1, Broad substrate specificity ATP-binding cassette transporter ABCG2; test: Inhibition of human ABCG2 expressed in MDCK2 cells co-expressing GFP preincubated for 15 mins followed by pheophorbideA addition and measured after 2 hrs by flow cytometric analysis; assay type: cell-based, MDCK-II
In short: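 Pheophorbide A added to 0.5 µM final and incubated 2 h. Read by flow cytometry (ex 488, em 695/50 nm); GFP expression checked at 525/30 nm. IC50 from 3- or 4-parameter logistic fit.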

[12] = biological target: T3, ATP-dependent translocase ABCB1; test: Inhibition of human ABCB1-mediated multidrug resistance in human A2780/ADR cells assessed as potentiation of doxorubicin-induced cytotoxicity by measuring half maximal reversal concentration after 72 hrs by MTT assay; assay type: cell-based
[13] = biological target: Multidrug resistance-associated protein 1 (Homo sapiens, UniProt P33527); test: Inhibition of human ABCC1-mediated multidrug resistance in MDCK2 cells assessed as potentiation of doxorubicin-induced cytotoxicity by measuring half maximal reversal concentration after 72 hrs by MTT assay; assay type: cell-based; settings: mdck-ii
Sequence of Multidrug resistance-associated protein 1 (P33527 whole entry): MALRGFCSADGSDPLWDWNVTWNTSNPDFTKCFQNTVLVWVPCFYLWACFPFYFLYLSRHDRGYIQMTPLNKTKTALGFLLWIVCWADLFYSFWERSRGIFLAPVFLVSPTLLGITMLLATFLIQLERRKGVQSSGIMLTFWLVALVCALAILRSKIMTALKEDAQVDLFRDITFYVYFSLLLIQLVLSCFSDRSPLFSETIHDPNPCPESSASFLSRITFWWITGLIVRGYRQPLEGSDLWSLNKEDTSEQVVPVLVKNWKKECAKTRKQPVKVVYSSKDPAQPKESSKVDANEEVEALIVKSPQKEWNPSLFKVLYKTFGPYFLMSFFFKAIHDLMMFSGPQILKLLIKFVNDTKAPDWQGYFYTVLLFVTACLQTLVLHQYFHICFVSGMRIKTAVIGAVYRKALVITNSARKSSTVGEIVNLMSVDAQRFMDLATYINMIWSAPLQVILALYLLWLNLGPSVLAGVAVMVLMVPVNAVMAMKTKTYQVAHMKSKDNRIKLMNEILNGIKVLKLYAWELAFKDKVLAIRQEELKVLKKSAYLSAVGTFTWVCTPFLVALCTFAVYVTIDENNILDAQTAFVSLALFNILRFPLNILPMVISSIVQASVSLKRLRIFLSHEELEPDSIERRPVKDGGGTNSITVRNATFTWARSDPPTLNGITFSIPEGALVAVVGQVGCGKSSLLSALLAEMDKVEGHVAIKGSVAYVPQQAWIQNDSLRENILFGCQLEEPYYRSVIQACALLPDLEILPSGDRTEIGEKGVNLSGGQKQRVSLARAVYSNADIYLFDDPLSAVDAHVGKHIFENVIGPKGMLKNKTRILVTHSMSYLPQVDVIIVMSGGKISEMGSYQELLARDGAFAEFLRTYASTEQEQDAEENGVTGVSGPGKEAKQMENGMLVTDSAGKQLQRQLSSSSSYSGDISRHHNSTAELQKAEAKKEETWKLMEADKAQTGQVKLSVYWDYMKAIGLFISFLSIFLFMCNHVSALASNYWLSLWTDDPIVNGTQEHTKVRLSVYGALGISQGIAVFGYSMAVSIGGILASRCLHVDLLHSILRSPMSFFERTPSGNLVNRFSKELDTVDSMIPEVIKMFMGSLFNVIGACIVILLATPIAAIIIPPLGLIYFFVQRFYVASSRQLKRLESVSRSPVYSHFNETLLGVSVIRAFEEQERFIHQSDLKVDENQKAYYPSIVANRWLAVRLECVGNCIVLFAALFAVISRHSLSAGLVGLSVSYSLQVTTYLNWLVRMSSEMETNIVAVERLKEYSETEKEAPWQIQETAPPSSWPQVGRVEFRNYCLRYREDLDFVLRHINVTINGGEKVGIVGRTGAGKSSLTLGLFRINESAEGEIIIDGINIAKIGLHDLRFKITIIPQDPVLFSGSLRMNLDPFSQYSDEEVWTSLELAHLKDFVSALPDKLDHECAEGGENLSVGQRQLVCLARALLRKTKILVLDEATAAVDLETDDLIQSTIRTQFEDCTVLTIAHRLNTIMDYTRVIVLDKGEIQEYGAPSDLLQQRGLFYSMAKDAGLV

T3 sequence (P08183 whole entry): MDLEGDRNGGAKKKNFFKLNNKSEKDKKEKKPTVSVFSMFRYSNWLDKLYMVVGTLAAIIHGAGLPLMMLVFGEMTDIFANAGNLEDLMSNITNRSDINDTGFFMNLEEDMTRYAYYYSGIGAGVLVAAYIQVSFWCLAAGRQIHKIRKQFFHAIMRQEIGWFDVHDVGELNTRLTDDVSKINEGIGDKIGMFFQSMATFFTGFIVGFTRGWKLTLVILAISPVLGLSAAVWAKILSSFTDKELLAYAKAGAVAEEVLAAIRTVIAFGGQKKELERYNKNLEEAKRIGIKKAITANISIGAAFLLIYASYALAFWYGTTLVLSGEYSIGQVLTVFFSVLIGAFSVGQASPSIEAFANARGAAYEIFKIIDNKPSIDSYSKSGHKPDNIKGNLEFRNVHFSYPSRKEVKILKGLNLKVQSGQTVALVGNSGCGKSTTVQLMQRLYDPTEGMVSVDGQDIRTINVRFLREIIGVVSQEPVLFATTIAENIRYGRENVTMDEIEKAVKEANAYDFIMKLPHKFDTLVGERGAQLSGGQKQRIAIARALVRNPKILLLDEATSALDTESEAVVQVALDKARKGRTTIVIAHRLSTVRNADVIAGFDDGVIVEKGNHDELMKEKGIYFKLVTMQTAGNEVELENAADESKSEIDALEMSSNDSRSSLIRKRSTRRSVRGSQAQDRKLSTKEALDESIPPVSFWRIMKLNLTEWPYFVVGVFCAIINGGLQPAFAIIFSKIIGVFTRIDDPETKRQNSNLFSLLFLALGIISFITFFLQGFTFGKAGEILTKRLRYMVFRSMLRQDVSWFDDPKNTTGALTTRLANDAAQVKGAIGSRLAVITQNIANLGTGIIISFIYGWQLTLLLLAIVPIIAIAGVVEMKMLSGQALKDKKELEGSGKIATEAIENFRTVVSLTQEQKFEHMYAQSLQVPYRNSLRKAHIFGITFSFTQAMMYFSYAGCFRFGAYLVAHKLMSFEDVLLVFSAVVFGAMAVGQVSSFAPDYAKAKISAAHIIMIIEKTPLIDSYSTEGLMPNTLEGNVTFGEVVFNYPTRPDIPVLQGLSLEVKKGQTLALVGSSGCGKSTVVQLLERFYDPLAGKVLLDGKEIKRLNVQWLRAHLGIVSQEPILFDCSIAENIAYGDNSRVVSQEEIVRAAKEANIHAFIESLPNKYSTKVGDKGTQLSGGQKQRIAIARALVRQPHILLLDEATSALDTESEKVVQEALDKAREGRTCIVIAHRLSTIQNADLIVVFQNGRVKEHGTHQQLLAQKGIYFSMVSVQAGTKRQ

| SMILES | GI50 at 72 h [1] | Activity (MDCK-II [2]) | selectivity ratio at 2 h (ABCG2 [3]) | IC50 [4] | Emax at 2 h (ABCG2 [5]) | selectivity ratio (ABCG2 [6]) | Emax at 2 h (ABCG2 [7]) | Activity (MDCK-II [8]) | IC50 [9] | GI50 at 72 h [10] | IC50 [11] | inhibition (INH) [12] | inhibition (INH) [13] |
| --- | --- | --- | --- | --- | --- | --- | --- | --- | --- | --- | --- | --- | --- |
| Cc1cc(Nc2ccc([N+](=O)[O-])cc2)nc(-c2ccccc2)n1 | 16700 nM | Non-Toxic | 111 | 52.2 nM | 79% | 327 | 67% | Non-Toxic | 11200 nM | 17000 nM | 156 nM | – | – |
| COc1ccc(Nc2cc(C)nc(-c3ccccc3)n2)cc1F | – | Non-Toxic | – | 861 nM | 100% | – | 100% | Non-Toxic | 8990 nM | – | 1310 nM | – | – |
| Cc1cc(Nc2ccc3c(c2)OCCO3)nc(-c2ccccc2)n1 | – | Non-Toxic | – | 808 nM | 100% | – | 100% | Non-Toxic | 13100 nM | – | 1630 nM | – | – |
| Cc1cc(Nc2ccc(F)c([N+](=O)[O-])c2)nc(-c2ccccc2)n1 | – | Non-Toxic | – | 1010 nM | 100% | – | 100% | Non-Toxic | – | – | 771 nM | – | – |
| Cc1cc(Nc2ccc(C#N)c(C(F)(F)F)c2)nc(-c2ccccc2)n1 | 9890 nM | Toxic | 25 | 69.3 nM | 114% | 139 | 92% | Toxic | – | 9570 nM | 385 nM | – | – |
| COc1cc(Nc2cc(C)nc(-c3ccccc3)n2)ccc1Br | – | Non-Toxic | – | 280 nM | 100% | – | 53% | Non-Toxic | 5030 nM | – | 328 nM | Not Active | Not Active |
| Cc1cc(Nc2ccc([N+](=O)[O-])c(Cl)c2)nc(-c2ccccc2)n1 | – | Non-Toxic | – | 58.9 nM | 76% | – | 86% | Non-Toxic | – | – | 228 nM | – | – |
| Cc1cc(Nc2cccc([N+](=O)[O-])c2)nc(-c2ccccc2)n1 | – | Non-Toxic | – | 130 nM | 80% | – | 68% | Non-Toxic | – | – | 146 nM | – | – |
| Cc1cc(Nc2cccc(O)c2)nc(-c2ccccc2)n1 | – | Non-Toxic | – | 253 nM | 74% | – | 59% | Non-Toxic | – | – | 516 nM | – | – |
| Cc1cc(Nc2ccc3c(c2)C(=O)NC3=O)nc(-c2ccccc2)n1 | – | Non-Toxic | – | 253 nM | 105% | – | 101% | Non-Toxic | 17700 nM | – | 416 nM | – | – |
| Cc1cc(Nc2ccc(CC#N)cc2)nc(-c2ccccc2)n1 | – | Non-Toxic | – | 2500 nM | 100% | – | 100% | Non-Toxic | 16000 nM | – | 3620 nM | – | – |
| C[S+](C)[O-] [DIMETHYL SULFOXIDE] | 123000 nM | – | – | – | – | – | – | – | – | 137000 nM | – | – | – |
| Cc1cc(Nc2cccc(Cl)c2)nc(-c2ccccc2)n1 | – | Non-Toxic | – | 811 nM | 100% | – | 100% | Non-Toxic | 5920 nM | – | 1000 nM | Not Active | Not Active |
| COc1cccc(Nc2cc(C)nc(-c3ccccc3)n2)c1 | – | Non-Toxic | – | 271 nM | 96% | – | 100% | Non-Toxic | 13400 nM | – | 503 nM | – | – |
| Cc1cc(Nc2ccc(C#N)c(Br)c2)nc(-c2ccccc2)n1 | 188000 nM | Non-Toxic | 2440 | 119 nM | 90% | 1220 | 40% | Non-Toxic | – | 145000 nM | 59.4 nM | – | – |
| Cc1cc(Nc2cccc(F)c2)nc(-c2ccccc2)n1 | – | Non-Toxic | – | 1110 nM | 100% | – | 100% | Non-Toxic | – | – | 776 nM | – | – |
| Cc1cc(Nc2cccc(CO)c2)nc(-c2ccccc2)n1 | – | Non-Toxic | – | 4220 nM | 100% | – | 100% | Non-Toxic | – | – | 2520 nM | – | – |
| Cc1cc(Nc2cccc(Br)c2)nc(-c2ccccc2)n1 | – | Non-Toxic | – | 892 nM | 100% | – | 83% | Non-Toxic | 7140 nM | – | 386 nM | Not Active | Not Active |
| COc1ccc(Nc2cc(C)nc(-c3ccccc3)n2)cc1C(F)(F)F | 10100 nM | Toxic | 15 | 598 nM | 100% | 14 | 83% | Toxic | 7300 nM | 8400 nM | 544 nM | Not Active | Not Active |
| Cc1cc(Nc2ccc(C#N)c(C#N)c2)nc(-c2ccccc2)n1 | – | Non-Toxic | – | 188 nM | 117% | – | 100% | Non-Toxic | – | – | 548 nM | – | – |
| Cc1cc(Nc2ccc(F)c(C#N)c2)nc(-c2ccccc2)n1 | 102000 nM | Non-Toxic | 1120 | 307 nM | 100% | 315 | 59% | Non-Toxic | – | 96700 nM | 86.1 nM | – | – |
